The source of these data is ChEMBL document CHEMBL1129377, “Synthesis, structure-activity relationships, and the effect of polyethylene glycol on inhibitors of phosphatidylinositol-specific phospholipase C from Bacillus cereus” (J Med Chem, 1996).

Each structure is given as a SMILES string. pIC50: −log10 of the molar value.

Experiment [1] is described as follows: Inhibition of Phosphoinositide specific phospholipase C (PI-PLC) from Bacillus cereus on the internal face of the cell membrane. The essentials:
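Single-phase aqueous assay: recombinant B. cereus PI-PLC, final 5 nM, with 0.25 mM NPIP in 100 mM HEPES, 1 mM EDTA, pH 7, 0.008% PEG-8000, 25 °C. Inhibitor kept at least tenfold below cmc and added before substrate and enzyme. Initial rates at 399 nm over 4 min. IC50 is the mean of two experiments. Ki came from varying NPIP 0.1-0.5 mM at two inhibitor levels, fitted to competitive inhibition.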

The subject of experiment [2] is Bacillus cereus. Nature of the experiment: Compound was tested for the inhibition of Phosphatidylinositol-Specific Phospholipase C (PI-PLC) in the presence of PEG-600 at concentration of 40.0 mM. Also on record: scale not given: the % may be the effect or the level left. In outline:
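Recombinant B. cereus PI-PLC (E. coli periplasmic prep), final 5 nM, with 0.25 mM NPIP (D-enantiomer) in 90% crystallization precipitant solution (33% PEG-600, 0.16 M trisodium citrate-HCl pH 7.35, 46 mM HEPES pH 7), 25 °C. Inhibitor preincubated a few minutes before substrate and enzyme. p-Nitrophenolate followed at 399 nm for 4 min; activity normalized to uninhibited control.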

In experiment [3] the test system is Bacillus cereus. Nature of the experiment: Compound was tested for the inhibition of Phosphoinositide specific phospholipase C (PI-PLC) in the presence of buffer at concentration of 40.0 mM. On the set-up: scale not given: the % may be the effect or the level left. The essentials: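 Recombinant B. cereus PI-PLC, final 5 nM, with 0.25 mM NPIP (D-enantiomer) in 100 mM HEPES, 1 mM EDTA, pH 7, no PEG-600, 25 °C. Inhibitor added a few minutes before substrate and enzyme. Activity normalized to uninhibited control; mean of at least two separate experiments.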

The term pIC50 denotes the negative decadic logarithm of the IC50, by convention in mol/L. The molecule `O[C@H]1[C@@H](O)[C@@H](O)[C@@H](O)[C@@H](O)[C@@H]1O` gave a pIC50 in experiment [1] of 2.70.
For the molecule `CCCCCCOCC(CC(F)(F)P(=O)(O)OC1C(O)C(O)C(O)C(O)C1O)OCCCCCC` (stereo not drawn), the pIC50 in experiment [1] was 4.47.
On to `CCCCCCCCOCC(COP(=O)(O)OC)OCCCCCCCC` (stereo not drawn), for which the Activity was 102% with Bacillus cereus [2] (0.17 mM, in the assay text read “0.17 mM” for “40.0 mM”) and 14% in the experiment with Bacillus cereus [3]. In experiment [1], this molecule had a pIC50 of 4.92.
For the molecule `O=P(O)(O)OC1C(O)C(O)C(O)C(O)C1O` (stereo in doubt; form 2), in experiment [1], the pIC50 was 4.25.
On to `O=P(O)(O)OC1C(O)C(O)C(O)C(O)C1O` (stereo in doubt; form 1) [listing 1 of 2 here], for which, in experiment [1], the pIC50 is 4.37.
In experiment [1], `CCCCCCOCC(CCP(=O)(O)OC)OCCCCCC` (stereo not drawn) showed a pIC50 of 4.64.
Consider `CCCCCCOCC(CCP(=O)(O)OC1C(O)C(O)C(O)C(O)C1O)OCCCCCC` (stereo not drawn), for which the Activity with Bacillus cereus [2] (0.25 mM, in the assay text read “0.25 mM” for “40.0 mM”) was 100%; with Bacillus cereus [3], 25%. In experiment [1], this molecule showed a pIC50 of 4.74.
For the molecule `CCCCCCOCC(CC(F)(F)P(=O)(O)O)OCCCCCC` (stereo not drawn), the pIC50 in experiment [1] is 4.35.
In experiment [1], `O=P1(O)OC2C(O)C(O)C(O)C(O)C2O1` (stereo not drawn) showed a pIC50 of 0.87.
Still for that read-out and setting: to `O=C1C(O)C(O)C(O)C(O)C1O` (stereo in doubt) belongs 3.88.
As to `CCCCCCOCC(CCP(=O)(O)O)OCCCCCC` (stereo not drawn), the pIC50 in experiment [1] is 4.22.
With `O=P(O)(O)OC1C(O)C(O)C(O)C(O)C1O` (stereo in doubt; form 1) [listing 2 of 2 here], the Activity was 56% with Bacillus cereus [2] (16.0 mM, in the assay text read “16.0 mM” for “40.0 mM”) and 69% in the experiment on Bacillus cereus [3].
`CCCCCCOCC(COP(=O)(O)O)OCCCCCC` (stereo not drawn): in experiment [1], the negative-log IC50 (pIC50) is 4.26.
`O=C1C(O)C(O)C(O)C(O)C1O` (racemic) gave a negative-log IC50 (pIC50) in experiment [1] of 5.52.
Same read-out and setting: to `CCCCCOCC(COP(=O)(O)OC)OCCCCC` (stereo not drawn) belongs 3.63.
On to `O[C@H]1[C@H](O)[C@@H](O)[C@H](O)[C@@H](O)[C@H]1O` [INOSITOL], for which the results for the Activity with Bacillus cereus [2] (40.0 mM) and in the experiment on Bacillus cereus [3] were 22% and 18%, respectively. In addition, the pIC50 in experiment [1] is 2.00.
Molecule `O[C@H]1[C@H](O)[C@@H](O)[C@H](O)[C@@H](O)[C@@H]1O` [SCYLLITOL] showed a pIC50 in experiment [1] of 0.39.
In turn, `CCCCCCOCC(COP(=O)(O)OC)OCCCCCC` (stereo not drawn) showed a pIC50 in experiment [1] of 4.28.
In experiment [1], `CCCCCC(=O)OCC(COP(=O)(O)OC)OC(=O)CCCCC` (stereo not drawn) had a pIC50 of 3.93.
In experiment [1], `CCCCCC(=O)OCC(COP(=O)(O)O)OC(=O)CCCCC` (stereo not drawn) gave a pIC50 of 3.73.
In experiment [1], `O[C@@H]1[C@H](O)[C@@H](O)[C@@H](O)[C@@]2(CO2)[C@@H]1O` showed a pIC50 below 1.30.
